According to ChEMBL document CHEMBL1148725, “2,2,2-Trichloro-N-({2-[2-(dimethylamino)ethyl]-1,3-dioxo-2,3-dihydro-1H-benzo[de]isoquinolin- 5-yl}carbamoyl)acetamide (UNBS3157), a novel nonhematotoxic naphthalimide derivative with potent antitumor activity” (J Med Chem, 2007):

What was measured:
HCT-15 = test: Antiproliferative activity against HCT15 cells after 72 hrs by MTT assay; type: functional, cell-based, Homo sapiens
Outline: (§1)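 Cells cultured with each compound for three days; growth then read by the MTT colorimetric assay and reported as IC50 (µM).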

[1] = Antiproliferative activity against U373MG cells after 72 hrs by MTT assay; type: functional, cell-based, Homo sapiens, U-373MG ATCC; conditions: Homo sapiens, U373 MG, 72 h; outline: as §1
MCF7 = test: Antiproliferative activity against MCF7 cells after 72 hrs by MTT assay; type: functional, cell-based, Homo sapiens; conditions: Homo sapiens, MCF7, 72 h; outline: as §1
[2] = Toxicity in ip dosed B6D2F1 mouse; type: organism-based; conditions: in vivo
Outline: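 Acute MTD was set by a single i.p. dose to groups of three healthy female B6D2F1 mice, at 2.5, 5, 10, 20, 40, 80 and 160 mg/kg. The MTD is the dose just below the lowest dose that killed at least one mouse.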

A549 = test: Antiproliferative activity against A549 cells after 72 hrs by MTT assay; type: functional, cell-based, Homo sapiens; conditions: Homo sapiens, A549, 72 h; outline: as §1
L1210 = test: Antitumor activity in L1210 cells xenografted B6D2F1 mouse at 80 mg/kg, ip relative to control; type: functional; conditions: route intraperitoneal
Outline: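 Mice grafted with L1210 leukaemia cells on day 0, then dosed i.p. four times weekly on days 1-4 and 8-11. Five mice per group. Outcome is %T/C, the median survival of treated over control. Kruskal-Wallis test followed by Dunn comparisons against control.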

[3] = Antiproliferative activity against Hs683 cells after 72 hrs by MTT assay; type: functional, cell-based, Homo sapiens, Hs 683; outline: as §1
LoVo = test: Antiproliferative activity against LoVo cells after 72 hrs by MTT assay; type: functional, cell-based, Homo sapiens; outline: as §1

CN(C)CCN1C(=O)c2cccc3cc(NC(=O)Nc4ccc(Cl)cc4)cc(c23)C1=O
IC50 (HCT-15; Homo sapiens, HCT-15, 72 h): 3.1 µM
IC50 [1]: 3.6 µM
IC50 (MCF7): 2.4 µM
MTD [2]: 80 mg/kg
IC50 (A549): 1.9 µM
Activity (L1210): 161%
IC50 ([3]; Homo sapiens, Hs 683, 72 h): 2.8 µM
IC50 (LoVo; Homo sapiens, LoVo, 72 h): 2 µM

CN(C)CCN1C(=O)c2cccc3cc(/N=C\c4ccc(C#N)cc4)cc(c23)C1=O
IC50 (HCT-15; Homo sapiens, HCT-15, 72 h): 9.9 µM
IC50 [1]: 4.2 µM
IC50 (MCF7): 7.4 µM
MTD [2]: > 80 mg/kg
IC50 (A549): 7.7 µM
Activity (L1210): 135%
IC50 ([3]; Homo sapiens, Hs 683, 72 h): > 10 µM
IC50 (LoVo; Homo sapiens, LoVo, 72 h): 4.1 µM

CN(C)CCN1C(=O)c2cccc3cc(NC(=S)Nc4ccc(Cl)cc4)cc(c23)C1=O
IC50 (HCT-15; Homo sapiens, HCT-15, 72 h): > 10 µM
IC50 [1]: > 10 µM
IC50 (MCF7): > 10 µM
MTD [2]: > 80 mg/kg
IC50 (A549): > 10 µM
Activity (L1210): 164%
IC50 ([3]; Homo sapiens, Hs 683, 72 h): > 10 µM
IC50 (LoVo; Homo sapiens, LoVo, 72 h): 8.7 µM

CN(C)CCN1C(=O)c2cccc3cccc(c23)C1=O
IC50 (HCT-15; Homo sapiens, HCT-15, 72 h): 9.2 µM
IC50 [1]: 7.5 µM
IC50 (MCF7): 10 µM
MTD [2]: 40 mg/kg
IC50 (A549): 5.6 µM
Activity (L1210): 156%
IC50 ([3]; Homo sapiens, Hs 683, 72 h): 6.9 µM
IC50 (LoVo; Homo sapiens, LoVo, 72 h): 4.7 µM

CN(C)CCN1C(=O)c2cccc3cc(NC(=O)Nc4ccc5c(c4)OCO5)cc(c23)C1=O
IC50 (HCT-15; Homo sapiens, HCT-15, 72 h): 7.7 µM
IC50 [1]: 1.4 µM
IC50 (MCF7): 6.6 µM
MTD [2]: > 80 mg/kg
IC50 (A549): 5.5 µM
Activity (L1210): 187%
IC50 ([3]; Homo sapiens, Hs 683, 72 h): 5.8 µM
IC50 (LoVo; Homo sapiens, LoVo, 72 h): 4.4 µM

COc1cc(/C=N\c2cc3c4c(cccc4c2)C(=O)N(CCN(C)C)C3=O)ccc1O
IC50 (HCT-15; Homo sapiens, HCT-15, 72 h): > 10 µM
IC50 [1]: > 10 µM
IC50 (MCF7): > 10 µM
MTD [2]: > 80 mg/kg
IC50 (A549): > 10 µM
Activity (L1210): 164%
IC50 ([3]; Homo sapiens, Hs 683, 72 h): > 10 µM
IC50 (LoVo; Homo sapiens, LoVo, 72 h): > 10 µM

CN(C)CCN1C(=O)c2cccc3cc(NC(=S)Nc4ccc(C#N)cc4)cc(c23)C1=O
IC50 (HCT-15; Homo sapiens, HCT-15, 72 h): > 10 µM
IC50 [1]: 9.4 µM
IC50 (MCF7): > 10 µM
MTD [2]: > 80 mg/kg
IC50 (A549): > 10 µM
IC50 ([3]; Homo sapiens, Hs 683, 72 h): > 10 µM
IC50 (LoVo; Homo sapiens, LoVo, 72 h): > 10 µM

CN(C)CCN1C(=O)c2cccc3cc(NCc4ccc5c(c4)OCCO5)cc(c23)C1=O
IC50 (HCT-15; Homo sapiens, HCT-15, 72 h): 6.7 µM
IC50 [1]: 7.1 µM
IC50 (MCF7): 8.9 µM
MTD [2]: > 80 mg/kg
IC50 (A549): 9.7 µM
Activity (L1210): 150%
IC50 ([3]; Homo sapiens, Hs 683, 72 h): 5.5 µM
IC50 (LoVo; Homo sapiens, LoVo, 72 h): 4 µM

CN(C)CCN1C(=O)c2cccc3cc(NC(=O)Nc4ccc(C#N)cc4)cc(c23)C1=O
IC50 (HCT-15; Homo sapiens, HCT-15, 72 h): 9.7 µM
IC50 [1]: 0.9 µM
IC50 (MCF7): 3.1 µM
MTD [2]: > 80 mg/kg
IC50 (A549): 3.5 µM
Activity (L1210): 207%
IC50 ([3]; Homo sapiens, Hs 683, 72 h): 5 µM
IC50 (LoVo; Homo sapiens, LoVo, 72 h): 4.2 µM

CN(C)CCN1C(=O)c2cccc3cc(NC(=S)Nc4ccc(OC(F)(F)F)cc4)cc(c23)C1=O
IC50 (HCT-15; Homo sapiens, HCT-15, 72 h): 5.9 µM
IC50 [1]: 3.6 µM
IC50 (MCF7): 4.8 µM
MTD [2]: 40 mg/kg
IC50 (A549): 4.3 µM
Activity (L1210): 171%
IC50 ([3]; Homo sapiens, Hs 683, 72 h): 6.4 µM
IC50 (LoVo; Homo sapiens, LoVo, 72 h): 4 µM

CN(C)CCN1C(=O)c2cccc3cc(NC(=O)Nc4ccc(OC(F)(F)F)cc4)cc(c23)C1=O
IC50 (HCT-15; Homo sapiens, HCT-15, 72 h): 5.8 µM
IC50 [1]: 3.1 µM
IC50 (MCF7): 6.5 µM
MTD [2]: > 80 mg/kg
IC50 (A549): 3.1 µM
Activity (L1210): 194%
IC50 ([3]; Homo sapiens, Hs 683, 72 h): 2.6 µM
IC50 (LoVo; Homo sapiens, LoVo, 72 h): 3.2 µM

CN(C)CCN1C(=O)c2cccc3cc(NCc4cc5c(cc4[N+](=O)[O-])OCO5)cc(c23)C1=O
IC50 (HCT-15; hct-15): > 10 µM
MTD [2]: > 80 mg/kg
Activity (L1210): 157%
IC50 ([3]; hs 683): > 10 µM
IC50 (LoVo; lovo): 8.1 µM

CN(C)CCN1C(=O)c2cccc3cc(NC=O)cc(c23)C1=O
IC50 (HCT-15; Homo sapiens, HCT-15, 72 h): 4.3 µM
IC50 [1]: 4.4 µM
IC50 (MCF7): 7.4 µM
MTD [2]: > 80 mg/kg
IC50 (A549): 3.9 µM
IC50 ([3]; Homo sapiens, Hs 683, 72 h): 4.8 µM
IC50 (LoVo; Homo sapiens, LoVo, 72 h): 6.6 µM

CN(C)CCN1C(=O)c2cccc3cc(NC(=S)NCc4ccc5c(c4)OCO5)cc(c23)C1=O
IC50 (HCT-15; Homo sapiens, HCT-15, 72 h): > 10 µM
IC50 [1]: > 10 µM
IC50 (MCF7): > 10 µM
MTD [2]: > 80 mg/kg
IC50 (A549): > 10 µM
IC50 ([3]; Homo sapiens, Hs 683, 72 h): > 10 µM
IC50 (LoVo; Homo sapiens, LoVo, 72 h): > 10 µM

CN(C)CCN1C(=O)c2cccc3cc(NCc4ccccc4O[C@H]4O[C@H](CO)[C@@H](O)[C@H](O)[C@H]4O)cc(c23)C1=O
MTD [2]: > 80 mg/kg
Activity (L1210): 113%
